High-throughput results deposited in PubChem by several laboratories.
Autophagy mod – modulators of autophagy. MEF GFP-LC3 puncta imaging; test concentration mostly 10 µM. calls only at 10 µM (by protocol). hit rate 0.98% among 190,000. AID 463193;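 active = percentage of spot-positive cells more than 3 SD above its plate mean, without a fluorescence outlier flag or 80% toxicity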;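 also: spot-positive cell cutoff set from DMSO-treated cells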
Furin inh – inhibitors of human furin; hit rate 0.061% among 220,000; purified furin, fluorogenic substrate cleavage; AID 463115; P09958; inhibition, % at 20 µM or 30 µM; in the data active = inhibition above about 25%
Target sequence (P09958 108-714 limits assumed): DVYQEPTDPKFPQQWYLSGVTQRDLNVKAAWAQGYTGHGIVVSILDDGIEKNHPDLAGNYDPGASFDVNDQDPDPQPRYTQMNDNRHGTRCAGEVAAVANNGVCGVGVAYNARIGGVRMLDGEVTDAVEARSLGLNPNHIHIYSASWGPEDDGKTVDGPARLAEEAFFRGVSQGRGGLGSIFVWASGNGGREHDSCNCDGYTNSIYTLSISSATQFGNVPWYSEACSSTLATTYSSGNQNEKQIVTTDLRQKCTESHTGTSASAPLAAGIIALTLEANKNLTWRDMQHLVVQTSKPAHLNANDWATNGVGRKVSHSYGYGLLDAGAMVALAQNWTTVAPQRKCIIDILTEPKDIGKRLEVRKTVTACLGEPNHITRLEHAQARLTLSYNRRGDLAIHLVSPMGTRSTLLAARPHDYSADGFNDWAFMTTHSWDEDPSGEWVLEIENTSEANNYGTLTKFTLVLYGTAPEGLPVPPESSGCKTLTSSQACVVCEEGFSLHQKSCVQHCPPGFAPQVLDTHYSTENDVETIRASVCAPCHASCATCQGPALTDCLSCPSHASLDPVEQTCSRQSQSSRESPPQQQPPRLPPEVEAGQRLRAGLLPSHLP
Insulin prom inh – TRM-6 insulin promoter activity inhibition | AID 1273 | hit rate 0.9% among 130,000 | inhibition, % at 2 µM | TRM-6 cells (human fetal islet line), insulin promoter-eGFP reporter, imaging; reporter expression induced with tamoxifen;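 active = inhibition above the mean plus 3 SD, with well images judged a real hit on visual review, cut at about 60% in these data, passing the limit was not always enough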
Ins promoter up – MIN6 insulin promoter up-regulation | MIN6 insulin promoter-GFP reporter, high-content imaging; hits give high values | z-score at 5 µM | hit rate 0.3% among 190,000 | AID 1625;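 active = z-score above 3 at 5 µM with at least 500 cells counted in the well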
Dynein transport – blocks dynein driven cargo transport along microtubules; 3617.4 mouse cells, GR-EGFP nuclear translocation imaging; test concentration mostly 20 µM; stimulated with dexamethasone, 1 µM; hits give low values; z-score, hits read low; hit rate 0.47% among 220,000;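 active = plate z-score of nuclear minus cytoplasmic receptor signal below a set negative limit, without overly bright fluorescence or cell loss, cut at about -3.5 in these data, passing the limit was not always enough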;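 also: z-score of nuclear minus cytoplasmic ring GR-EGFP intensity difference per well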
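Medium: Induction medium lacking tetracycline, stripped serum | Probe or stimulus: 1.0 µM final dexamethasone stimulus | Schedule: 48 h induction, then 1 h compound, then 30 min agonist, 37 °C | Signal: Automated 10x imaging of fixed Hoechst-stained cells | Evaluation: Per-cell GR-EGFP intensity, nucleus versus surrounding cytoplasmic ring, well-averaged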
HSV replic up – HSV replication enhancement. hit rate 0.005% among 220,000. HSV replication augmentation in cells, fold increase. maximum fold increase; in the data active = maximum fold increase above about 1.5; tested in PC3 cells
The depositor's hits bear a star; i = inactive; ? = inconclusive; . = no result given; + = active, no number. Most compounds without a hit are left out; they make up all but 2% or so of the library.

SMILES	Autophagy mod	Furin inh	Insulin prom inh	Ins promoter up	Dynein transport	HSV replic up
FC(F)(F)c1ccc2c(c1)N1CCCC1CN2 (stereo not given)	+	-8	.	0.91	1.4	.
O=C1CSC(=Nc2ccc(Cl)cc2)N1Cc1cccnc1	.	9	.	0.48	0.82	i
CC(=O)C1=C(C)Nc2ncnn2C1c1ccc(Cl)cc1Cl (stereo not given)	i	-16	.	3.5*	0.093	i
C=CCSc1nc2ccccc2n1C(=O)/C=C/c1ccc(OC)c(OC)c1	i	-4	-16	.	-5.1*	i
COc1cc2nc(NCCCN3CCN(C)CC3)n3nc(-c4ccccc4)nc3c2cc1OC	+	-19	.	-0.47	-0.07	i
O=C(c1ccccc1)C(CCC(CN1CCOCC1)C(=O)c1ccccc1)CN1CCOCC1 (stereo not given)	i	-15	-4	0.54	-6.1*	i
CSc1nc(-c2ccccc2)nc(NC(C)=O)c1C(C)=O	i	-29	.	0.03	0.97	i
Cc1cc(C)c[n+](C(C)C(=O)c2ccc(-c3ccccc3)cc2)c1 (stereo not given)	i	-22	27	-2.8	0.26	i
O=S(=O)(N1CCOCC1)n1c(Cc2ccccc2)nc2ccccc21	i	5	70*	0.41	1.1	i
COc1cc(C)nc(N2CCCC(C(=O)Nc3cccc(Cl)c3C)C2)n1 (stereo not given)	i	-13	.	3.9*	-0.2	i
Cn1nc(C(=O)OCC(=O)Nc2ccc(S(N)(=O)=O)cc2)c2ccccc2c1=O	.	-14	.	-0.35	0.23	i
O=C1ON=C(c2ccccc2)/C1=C/c1cccnc1	i	-2	.	-0.56	-0.0084	i
COC(=O)/C(=N/Nc1ccccc1OC)N1CCCc2ccccc21	.	-2	.	.	-0.98	i
NS(=O)(=O)c1ccc(CCNC(=O)c2ccccc2F)cc1	i	-28	-115	0.42	0.44	i
COC(=O)c1sccc1NC(=O)CC1C(=O)NCCN1C(=O)c1ccc(C)c(C)c1 (stereo not given)	.	-18	.	-0.86	0.24	i
CNc1ccc(Br)cc(C(=O)/C=C/c2cc(OC)ccc2OC)c1=O	i	-17	-53	?	-4.1*	i
O=C1C=C(Nc2ccc(O)cc2)CC(c2ccco2)C1 (stereo not given)	i	-14	-133	6.8*	0.47	i
Cn1nc(-c2ccc(Cl)cc2)c2cc(C(=O)NCCCN3CCCC3)sc21	+	-40	.	-0.32	0.48	i
O=C(NCC1CCCO1)c1cc2c(s1)CS(=O)(=O)C2 (stereo not given)	+	-18	16	0.02	0.21	i
COc1cc2c(cc1OC)C(C)N(C(C)=O)CC2 (stereo not given)	i	-17	81*	.	-0.8	i
O=S(=O)(c1cccc(F)c1)N1CCc2sccc2C1c1ccc(OC(F)(F)F)cc1 (stereo not given)	.	-4	.	-0.95	-0.77	i
O=C(Oc1ccc(C(=S)N2CCOCC2)cc1)c1ccc(Br)cc1	i	2	41	-0.21	0.15	i
Cc1nnc(SCc2cccs2)[nH]c1=O	i	-17	36	0.09	-0.55	i
NC(=O)COC(=O)CC12CC3CC(CC(Br)(C3)C1)C2	i	-14	21	-0.32	-0.56	i
CCOC(=O)c1c(C)[nH]c(C(=O)N/N=C\c2ccccc2Cl)c1C	+	-13	.	-0.12	-0.37	i
Cc1cccc(Oc2cc([N+](=O)[O-])cc3c2C(=O)Nc2ccccc2O3)c1	i	5	-93	2.3	2.6	i
C/C(CC1CC(C)(C)OC1=O)=N\NC(N)=S (stereo not given)	.	-16	.	0.94	0.41	i
CCCN1C(=O)/C(=C\C=C2/Sc3ccccc3N2CC)SC1=S	i	-5	-388	0.32	-0.94	?
O=C(COC(=O)Cc1c(Cl)cccc1Cl)NCC1CCCO1 (stereo not given)	i	-10	.	0.1	1.3	i
CC(=O)NC1=NN(C(C)=O)C(c2ccc(F)cc2)S1 (stereo not given)	i	-18	83*	-0.09	0.35	i
